Laboratory results from ChEMBL document CHEMBL1150398, “Design and synthesis of 7-alkoxy-4-heteroarylamino-3-quinolinecarbonitriles as dual inhibitors of c-Src kinase and nitric oxide synthase” (Bioorg Med Chem, 2008).
One block for each compound: values may come before it.

What was measured:
[1] = biological target: T1, Nitric oxide synthase, inducible (Mus musculus, UniProt P29477); assay: Inhibition of inducible nitric oxide synthetase in LPS-stimulated mouse ANA1 macrophages
T1 sequence (P29477 whole entry): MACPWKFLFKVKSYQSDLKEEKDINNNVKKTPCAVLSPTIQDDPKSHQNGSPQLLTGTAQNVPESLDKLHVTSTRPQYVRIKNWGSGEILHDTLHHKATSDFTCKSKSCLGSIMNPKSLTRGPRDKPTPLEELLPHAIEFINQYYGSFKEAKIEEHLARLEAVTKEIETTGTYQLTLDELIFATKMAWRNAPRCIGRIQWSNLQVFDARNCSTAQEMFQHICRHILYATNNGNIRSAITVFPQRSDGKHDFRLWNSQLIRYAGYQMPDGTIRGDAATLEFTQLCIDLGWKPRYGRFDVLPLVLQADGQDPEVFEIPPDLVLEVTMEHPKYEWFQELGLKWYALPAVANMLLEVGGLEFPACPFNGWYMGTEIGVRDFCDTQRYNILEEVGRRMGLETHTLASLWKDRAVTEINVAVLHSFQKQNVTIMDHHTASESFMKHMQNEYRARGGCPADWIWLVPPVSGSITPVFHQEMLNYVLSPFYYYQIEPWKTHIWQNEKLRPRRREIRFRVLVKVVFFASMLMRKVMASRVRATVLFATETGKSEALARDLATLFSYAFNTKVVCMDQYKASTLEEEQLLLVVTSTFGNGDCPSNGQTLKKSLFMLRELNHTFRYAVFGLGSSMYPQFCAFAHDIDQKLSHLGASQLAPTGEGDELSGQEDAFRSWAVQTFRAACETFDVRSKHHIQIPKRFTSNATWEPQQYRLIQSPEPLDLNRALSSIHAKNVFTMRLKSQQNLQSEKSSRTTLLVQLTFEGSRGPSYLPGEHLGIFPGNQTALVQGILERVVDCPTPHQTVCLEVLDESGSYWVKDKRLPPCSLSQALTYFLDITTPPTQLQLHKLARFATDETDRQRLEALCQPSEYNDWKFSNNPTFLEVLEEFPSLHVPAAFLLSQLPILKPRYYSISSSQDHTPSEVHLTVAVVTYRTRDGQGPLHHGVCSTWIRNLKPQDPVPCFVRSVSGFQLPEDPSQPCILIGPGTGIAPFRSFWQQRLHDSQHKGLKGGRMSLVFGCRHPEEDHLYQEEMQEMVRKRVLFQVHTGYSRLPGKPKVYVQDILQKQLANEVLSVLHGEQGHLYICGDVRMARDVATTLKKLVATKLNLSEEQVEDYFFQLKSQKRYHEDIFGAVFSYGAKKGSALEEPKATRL
Method in brief: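 ANA-1 macrophages grown in DMEM with 10% heat-inactivated FBS and 2 mM L-glutamine, 37 °C, 5% CO₂, 10⁵ cells/mL prepared the day before. Cells stimulated with LPS for 24 h, collected, then given assay buffer, L-arginine substrate and DAF-FM DA tracer. Reaction started with 0.1 mM NADPH, 37 °C 30 min, washed, fluorescence read. Triplicate, mean of three.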

[2] = biological target: T2, Proto-oncogene tyrosine-protein kinase Src (Homo sapiens, UniProt P12931); assay: Inhibition of human recombinant cSrc by ELISA
[3] = biological target: T2, Proto-oncogene tyrosine-protein kinase Src; assay: Inhibition of human recombinant cSrc by fluorescence polarization assay
HepG2 = assay: Antiproliferative activity against human HepG2 cells after 48 hrs by sulforhodamine B assay; assay type: functional, cell-based; details: HepG2, 48 h; for CC50: read-out: LC50 (the source's name)
Method in brief: (§1)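 SRB assay: cells plated in 96-well plates, mostly at 20,000 cells/well, pre-incubated 24 h without drug. Compounds added in 10-fold dilutions from highest soluble concentration, 48 h further incubation. Cells fixed in situ, washed, dried, SRB stained; proliferation inhibition from change in total optical density after 48 h treatment.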

HT-29 = assay: Antiproliferative activity against human HT29 cells after 48 hrs by sulforhodamine B assay; assay type: functional, cell-based; details: HT-29, 48 h; for CC50: read-out: LC50 (the source's name); method in brief: as §1

T2 sequence (P12931 2-536 limits assumed): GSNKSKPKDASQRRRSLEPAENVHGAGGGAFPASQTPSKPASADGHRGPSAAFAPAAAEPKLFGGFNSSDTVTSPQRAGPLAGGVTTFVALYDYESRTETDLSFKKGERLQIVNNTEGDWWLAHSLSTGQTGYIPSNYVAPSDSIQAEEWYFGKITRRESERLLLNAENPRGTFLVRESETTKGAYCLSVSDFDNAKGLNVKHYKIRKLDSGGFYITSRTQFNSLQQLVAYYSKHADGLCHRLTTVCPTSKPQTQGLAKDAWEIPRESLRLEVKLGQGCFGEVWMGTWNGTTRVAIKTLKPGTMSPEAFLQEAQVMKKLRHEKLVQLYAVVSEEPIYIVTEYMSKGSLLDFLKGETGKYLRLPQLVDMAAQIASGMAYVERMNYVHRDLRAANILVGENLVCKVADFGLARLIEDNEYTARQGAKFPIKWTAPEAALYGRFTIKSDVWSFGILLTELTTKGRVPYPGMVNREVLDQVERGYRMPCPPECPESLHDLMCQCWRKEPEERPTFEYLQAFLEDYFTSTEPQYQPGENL

Structure (SMILES): Cc1ccc2nc(Nc3c(C#N)cnc4cc(OCCCN5CCN(C)CC5)c(C)cc34)sc2c1
IC50 [1]: 12.7 µM

Structure (SMILES): Cc1cc2c(Nc3nc4ccccc4s3)c(C#N)cnc2cc1OCCCN1CCOCC1
IC50 [1]: 139 µM

Structure (SMILES): COc1cc2c(Nc3nc4ccccc4s3)c(C#N)cnc2cc1OCCN1CCN(C)CC1
IC50 [1]: 2.18 µM

Structure (SMILES): Cc1cc2c(Nc3ccccn3)c(C#N)cnc2cc1OCCCN1CCN(C)CC1
IC50 [1]: 18.6 µM

Structure (SMILES): Cc1cc2c(Nc3nc4ccccc4[nH]3)c(C#N)cnc2cc1OCCCN1CCN(C)CC1
IC50 [1]: 15.5 µM
IC50 [3]: > 1 µM

Structure (SMILES): COc1cc2c(Nc3nc4ccccc4[nH]3)c(C#N)cnc2cc1OCCCN1CCN(C)CC1
IC50 [1]: 18.1 µM

Structure (SMILES): Cc1ccc2nc(Nc3c(C#N)cnc4cc(OCCCN5CCCCC5)c(C)cc34)sc2c1
IC50 [1]: 313 µM
GI50 (HepG2): 4.85 µM
IC50 (HepG2): 7.61 µM
TGI (HepG2): 9.25 µM
CC50 (HepG2): > 10 µM
GI50 (HT-29): 5.59 µM
IC50 (HT-29): 6.58 µM
TGI (HT-29): > 10 µM
CC50 (HT-29): > 10 µM

Structure (SMILES): Nc1nccs1 [AMINOTHIAZOLE]
IC50 [1]: 18 µM

Structure (SMILES): COc1cc(Nc2c(C#N)cnc3cc(OCCCN4CCN(C)CC4)c(OC)cc23)c(Cl)cc1Cl [BOSUTINIB]
GI50 (HepG2): 1.15 µM
IC50 (HepG2): 3.91 µM
TGI (HepG2): 7.66 µM
CC50 (HepG2): > 10 µM
GI50 (HT-29): 1.17 µM
IC50 (HT-29): 3.87 µM
TGI (HT-29): 6.5 µM
CC50 (HT-29): > 10 µM

Structure (SMILES): N=C(N)NOCC[C@H](N)C(=O)O [CANAVANINE]
IC50 [1]: 60 µM

More lines, in order of falling IC50 [1], values ahead:

IC50 [1]: 412 µM
Structure (SMILES): Cc1cc2c(Nc3nc4ccccc4s3)c(C#N)cnc2cc1OCCCN1CCCCC1

IC50 [1]: 98 µM
Structure (SMILES): COc1cc2c(Nc3nc4ccccc4s3)c(C#N)cnc2cc1OCCCN1CCN(C)CC1

IC50 [1]: 65.6 µM
Structure (SMILES): COc1cc2c(Nc3nc4ccc(OC(F)(F)F)cc4s3)c(C#N)cnc2cc1OCCCN1CCN(C)CC1

IC50 [1]: 44.8 µM
Structure (SMILES): COc1cc2c(Nc3nc4ccccc4s3)c(C#N)cnc2cc1OCCN1CCCCC1

IC50 [2]: > 1 µM
IC50 [1]: 26.7 µM
Structure (SMILES): COc1cc2c(Nc3nc4ccccc4s3)c(C#N)cnc2cc1OCCN1CCOCC1

IC50 [1]: 16.3 µM
Structure (SMILES): Cc1cc2c(Nc3nc4ccc(OC(F)(F)F)cc4s3)c(C#N)cnc2cc1OCCCN1CCN(C)CC1
